Measurements: paper PMC12246158 (Scientific Reports, 2025)

What was measured:
L. tropica promastigotes = assay: Parasite counting method; assay type: cell-based; details: microscopic counting, 24, 48 and 72 h at 24 °C
Summary of the method: (§1)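 Promastigotes (L. major MRHO/IR/75/ER; L. tropica MRHO/IR/02/Mash10), grown in RPMI 1640 with 20% heat-inactivated FBS and pen-strep, were seeded at 1 × 10^6/mL in log phase. They were exposed to 3.12–1000 µM test compound (DMSO stock diluted in PBS) for 24, 48 and 72 h at 24 °C. Fixed parasites were counted daily in a Neubauer chamber at 400x. Triplicate; AmB 0.93 µM reference; repeated-measures ANOVA.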

L. major promastigotes = assay: Parasite counting method; assay type: cell-based; details: microscopic counting, 24, 48 and 72 h at 24 °C
Summary of the method: as §1

[1] = test system: L. major intracellular amastigotes; assay: Anti-intracellular amastigote activity in J774A.1 macrophages; assay type: cell-based, L. major (MRHO/IR/75/ER); details: Leishmania species not given
Summary of the method: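 SI = CC50/IC50. For amastigotes, J774A.1 cells (10^5/well) were seeded on coverslips for 24 h at 37 °C, 5% CO2, then infected with stationary-phase metacyclic promastigotes (10:1) for 24 h. Test compound 1.32–1000 µM was added for 72 h, then cells were methanol-fixed and Giemsa-stained; amastigotes per 100 macrophages were counted. […] Triplicates.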

Structure (SMILES) | effect on promastigote count (in words) (L. tropica promastigotes) | effect on promastigote count (in words) (L. major promastigotes) | reduction of the number of amastigotes toward the untreated negative control [1]
CNC(=S)NN=Cc1ccc(OC)c(OC)c1 [Compound 5a, 2-(3,4-Dimethoxybenzylidene)-N-methylhydrazine-1-carbothioamide] | significant reduction in promastigote count | significant reduction in promastigote count | –
COc1ccc(C=NNC(=S)Nc2cccnc2)cc1OC [Compound 5o, 2-(3,4-Dimethoxybenzylidene)-N-(pyridin-3-yl)hydrazine-1-carbothioamide] | limited activity | limited activity | 20–25%
CNC(=S)NN=Cc1ccc(O)c(OC)c1 [Compound 5b, 2-(4-Hydroxy-3-methoxybenzylidene)-N-methylhydrazine-1-carbothioamide] | significant reduction in promastigote count | significant reduction in promastigote count | –
CNC(=S)NN=Cc1ccc([N+](=O)[O-])cc1 [Compound 5f, 2-(4-Nitrobenzylidene)-N-methylhydrazine-1-carbothioamide] | significant reduction in promastigote count | significant reduction in promastigote count | –
CNC(=S)NN=Cc1ccc(Br)cc1 [Compound 5e, 2-(4-Bromobenzylidene)-N-methylhydrazine-1-carbothioamide] | significant reduction in promastigote count | significant reduction in promastigote count | –
O=[N+]([O-])NC(=S)NN=Cc1ccc(Br)cc1 [Compound 5j, 2-(4-Bromobenzylidene)-N-nitrohydrazine-1-carbothioamide] | mild effect | mild effect | –
S=C(NN=Cc1ccc(Br)cc1)Nc1cccnc1 [Compound 5n, 2-(4-Bromobenzylidene)-N-(pyridin-3-yl)hydrazine-1-carbothioamide] | limited activity | limited activity | 20–25%
CNC(=S)NN=Cc1ccc(C)cc1 [Compound 5c, N-Methyl-2-(4-methylbenzylidene)hydrazine-1-carbothioamide] | mild | mild | –
CNC(=S)NN=Cc1ccc(OC)cc1 [Compound 5g, N-Methyl-2-(4-methoxybenzylidene)hydrazine-1-carbothioamide] | significant reduction in promastigote count | significant reduction in promastigote count | –
